Data set [1] has as its target CYP2D6 (Homo sapiens, UniProt P10635). The data set is described as follows: CYP inhibition, spectrofluorimetric. Type of data set: biochemical. Particulars: recombinant human CYP2D6 expressed in insect Sf9 cells. In outline: (§1)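 Inhibition was assayed with recombinant human CYP isoforms expressed in insect Sf9 cells. Turnover of spectrofluorimetric substrates was read by fluorescence. Test compound was tested at a single concentration of 10 μM.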

Data set [2] addresses CYP2C9 (Homo sapiens, UniProt P11712). The data set is described as follows: CYP inhibition, spectrofluorimetric. In kind it is biochemical. Particulars: recombinant human CYP2C9 expressed in insect Sf9 cells. The method, boiled down:
as §1

Structures are written as SMILES.

What is called inhibition is the drop in the measured response relative to a control, in per cent.

CYP2C9, sequence (P11712 whole entry): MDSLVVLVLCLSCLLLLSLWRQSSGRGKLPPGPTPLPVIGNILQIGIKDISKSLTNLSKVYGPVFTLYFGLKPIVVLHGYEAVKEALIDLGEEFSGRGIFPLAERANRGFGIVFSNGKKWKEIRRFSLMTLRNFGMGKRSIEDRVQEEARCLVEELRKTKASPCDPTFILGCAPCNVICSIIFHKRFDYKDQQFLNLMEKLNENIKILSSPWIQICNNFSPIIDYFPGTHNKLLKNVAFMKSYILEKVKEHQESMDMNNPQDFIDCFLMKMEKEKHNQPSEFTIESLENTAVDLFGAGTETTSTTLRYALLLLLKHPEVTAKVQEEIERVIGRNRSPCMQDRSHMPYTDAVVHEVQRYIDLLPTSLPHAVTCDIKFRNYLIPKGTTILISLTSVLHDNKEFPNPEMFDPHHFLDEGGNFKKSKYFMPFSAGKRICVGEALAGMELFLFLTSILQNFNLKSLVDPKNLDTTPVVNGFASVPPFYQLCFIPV
CYP2D6, sequence (P10635 whole entry, canonical isoform): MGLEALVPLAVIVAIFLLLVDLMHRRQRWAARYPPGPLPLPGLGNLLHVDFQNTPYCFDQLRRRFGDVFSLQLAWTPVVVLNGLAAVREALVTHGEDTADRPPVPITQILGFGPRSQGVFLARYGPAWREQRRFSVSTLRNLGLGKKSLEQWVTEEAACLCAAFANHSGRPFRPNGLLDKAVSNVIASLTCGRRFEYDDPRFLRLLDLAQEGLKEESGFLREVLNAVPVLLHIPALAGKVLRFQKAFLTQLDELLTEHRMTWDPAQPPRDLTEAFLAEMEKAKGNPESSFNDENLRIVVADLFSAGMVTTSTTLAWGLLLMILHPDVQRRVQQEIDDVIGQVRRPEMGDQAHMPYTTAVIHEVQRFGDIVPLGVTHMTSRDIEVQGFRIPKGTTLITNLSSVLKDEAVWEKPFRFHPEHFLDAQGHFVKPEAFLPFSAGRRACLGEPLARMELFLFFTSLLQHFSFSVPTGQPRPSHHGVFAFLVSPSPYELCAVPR

In the case of `Cc1cc(C(=O)NC(C)(C)COc2cccc3c2C(N)=NS(=O)(=O)N3)cc(C)n1` [S2218, N-(1-((4-amino-2,2-dioxido-1H-benzo[c][1,2,6]thiadiazin-5-yl)oxy)-2-methylpropan-2-yl)-2,6-dimethylisonicotinamide], the inhibition at 10 μM in data set [1] and in data set [2] was at most 7% throughout.

The values above are taken from paper PMC5615155 (Toxicology Reports, 2017).
